Experimental data from ChEMBL document CHEMBL1124663, “Design, synthesis, antineoplastic activity, and chemical properties of bis(carbamate) derivatives of 4,5-bis(hydroxymethyl)imidazole” (J Med Chem, 1989).

Tests used:
Mus musculus [1] = experiment: Body weight difference (BWD) of test animals administered with 50 mg/kg compound is determined on day 5 for L1210 tumor cells; assay type: functional
In short: (§1)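 L1210 leukaemia: 10^5 cells implanted ip on day 0 in mice. Freshly prepared saline suspension given ip once daily on days 1–5. Body weight difference in g (treated minus control) taken as day 5 minus day 1. Six animals per dose.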

Mus musculus [2] = experiment: Body weight difference (BWD) of test animals administered with 50 mg/kg compound is determined on day 5 for P388 tumor cells; assay type: functional
In short: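 P388 leukaemia: about 10^6 cells in ascitic fluid inoculated ip on day 0 (CD2F1 mice). Compound given ip in normal saline as a freshly prepared solution or suspension, once daily on days 1–5. Treated-minus-control body weight difference in g, taken as day 5 minus day 1 weight. Groups of six.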

Mus musculus [3] = experiment: Body weight difference (BWD) of test animals administered with 200 mg/kg compound is determined on day 5 for L1210 tumor cells; assay type: functional; in short: as §1
Mus musculus [4] = experiment: Body weight difference (BWD) of test animals administered with 50 mg/kg compound is determined on day 14 for M5076 minus 1 tumor cells; assay type: functional
In short: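 M5076 sarcoma: 10^6 cells inoculated ip on day 0 in B6C3F1 mice. Fresh saline suspension dosed ip every fourth day, on days 1, 5, 9 and 13. Body weight difference in g (treated minus control) taken as day 14 minus day 1. Ten mice per group.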

Mus musculus [5] = experiment: Body weight difference (BWD) of test animals administered with 100 mg/kg compound is determined on […] tumor cells; assay type: functional
In short: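 MX-1 human mammary xenograft: solid tumour fragment (1 mm3, 0.5 mg) placed as a subrenal capsule implant on day 0 in NCR-nu mice. Fresh saline suspension dosed ip on days 1, 5 and 9. Body weight difference in g (treated minus control) recorded. Assay evaluated on day 11. Six mice per group.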

Mus musculus [6] = experiment: Body weight difference (BWD) of test animals administered with 12.5 mg/kg compound is determined on day 5 for L1210 tumor cells; assay type: functional; in short: as §1
Mus musculus [7] = experiment: Ability of 200 mg/kg of compound to kill M5076 tumor cells in mice is expressed as the log of the tumor cell population at the onset of treatment minus the log of the tumor cell population at the end of treatment; assay type: functional
In short: (§2)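 M5076 sarcoma, 10^6 cells ip on day 0 in B6C3F1 mice. Drug given ip as a fresh saline suspension every fourth day (days 1, 5, 9, 13). % T/C is median survival of treated versus control mice, counting long-term survivors. Cures are 60-day survivors. Log cell kill is derived from this.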

Mus musculus [8] = experiment: Ability of 25 mg/kg of compound to kill L1210 tumor cells in mice is expressed as the log of the tumor cell population at the onset of treatment minus the log of the tumor cell population at the end of treatment; assay type: functional
In short: (§3)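 L1210 leukemia, 10^5 cells implanted ip on day 0. Drug given ip daily on days 1-5 as a saline suspension freshly prepared before each injection. Read-out is median survival of treated versus control mice (% T/C), and log cell kill is derived from it.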

Mus musculus [9] = experiment: Ability of 100 mg/kg of compound to kill L1210 tumor cells in mice is expressed as the log of the tumor cell population at the onset of treatment minus the log of the tumor cell population at the end of treatment; assay type: functional; in short: as §3
Mus musculus [10] = experiment: Ability of 100 mg/kg of compound to kill M5076 tumor cells in mice is expressed as the log of the tumor cell population at the onset of treatment minus the log of the tumor cell population at the end of treatment; assay type: functional; in short: as §2
Mus musculus [11] = experiment: The toxicity day was evaluated on day 5 for L1210 tumor cells of test animals dosed with 12.5 mg/kg of compound; 6/6; assay type: functional
In short: (§4)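 L1210 leukaemia, 10^5 cells, implanted ip on day 0. Freshly prepared saline suspension dosed ip daily on days 1-5. Toxicity evaluated on day 5 as survivors over animals in the initial test group.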

Mus musculus [12] = experiment: The toxicity day was evaluated on day 5 for L1210 tumor cells of test animals dosed with 50 mg/kg of compound; 6/6; assay type: functional; in short: as §4
Mus musculus [13] = experiment: Toxicity day evaluation was carried out on day 5 for animal dosed with 50 mg/kg compound; 6/6; assay type: organism-based; parameters: dose 50 mg/kg; conditions: in vivo
Mus musculus [14] = experiment: Ability of 50 mg/kg of compound to kill L1210 tumor cells in mice is expressed as the log of the tumor cell population at the onset of treatment minus the log of the tumor cell population at the end of treatment; assay type: functional; in short: as §3
Mus musculus [15] = experiment: The percent of the median survival time of test mice compared to control mice, administered with 100 mg/kg compound on day 14 for M5076 minus 1 tumor cells; assay type: functional; in short: as §2
Mus musculus [16] = experiment: The percent of the median survival time of test mice compared to control mice, administered with 12.5 mg/kg compound on day 5 for L1210 tumor cells; assay type: functional; in short: as §3
Mus musculus [17] = experiment: Ability of 25 mg/kg of compound to kill M5076 tumor cells in mice is expressed as the log of the tumor cell population at the onset of treatment minus the log of the tumor cell population at the end of treatment; assay type: functional; in short: as §2
Mus musculus [18] = experiment: The percent of the median survival time of test mice compared to control mice is % T/C which refers to tumor size in this case. It is determined for mice administered with 100 mg/kg compound on day 11 for MX-1 tumor cells; assay type: functional; conditions: route intraperitoneal
In short: (§5)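 Human MX-1 mammary xenograft, a 1 mm3 (0.5 mg) tumor fragment implanted under the renal capsule of NCR-nu mice on day 0. Drug given ip as a fresh saline suspension on days 1, 5 and 9. Tumor size is assessed on day 11. A negative % T/C is percent shrinkage relative to the initial implant. Survivors in the toxicity group are […].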

Mus musculus [19] = experiment: The percent of the median survival time of test mice compared to control mice is % T/C. It is determined for mice administered with 100 mg/kg compound on day 0 for LOX 1 tumor cells.; assay type: functional; conditions: route intraperitoneal
Mus musculus [20] = experiment: The percent of the median survival time of test mice compared to control mice is determined for mice administered with 50 mg/kg compound; assay type: functional
Mus musculus [21] = experiment: The toxicity day was evaluated on day 0 for LOX tumor cells of test animals dosed with 200 mg/kg of compound; 3/6; assay type: functional
Mus musculus [22] = experiment: The toxicity day was evaluated on day 0 for LOX tumor cells of test animals dosed with 50 mg/kg of compound; 6/6; assay type: functional
Mus musculus [23] = experiment: The toxicity day was evaluated […] for MX-1 tumor cells of test animals dosed with 100 mg/kg of compound; 6/6; assay type: functional; in short: as §5
Mus musculus [24] = experiment: The toxicity day was […] for M5076 minus 1 tumor cells of test animals dosed with 100 mg/kg of compound; 10/10; assay type: functional
In short: (§6)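 M5076 sarcoma, 10^6 cells, inoculated ip into B6C3F1 mice on day 0. Fresh saline suspension given ip every fourth day (days 1, 5, 9, 13). Toxicity survivors were scored on day 5 as survivors over initial group. Body-weight difference was day 14 minus day 1.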

Mus musculus [25] = experiment: The toxicity day was evaluated […] for M5076 minus 1 tumor cells of test animals dosed with 200 mg/kg of compound; 10/10; assay type: functional; in short: as §6
Mus musculus [26] = experiment: The toxicity day was evaluated […] for M5076 minus 1 tumor cells of test animals dosed with 25 mg/kg of compound; 10/10; assay type: functional; in short: as §6
Mus musculus [27] = experiment: The percent of the median survival time of test mice compared to control mice, administered with 50 mg/kg compound on day 14 for M5076 minus 1 tumor cells; assay type: functional; in short: as §2

CNC(=O)OCc1nc(SC)n(C)c1COC(=O)NC
BWD (Mus musculus [1]): -0.5 g | BWD (Mus musculus [2]): -2.6 g | BWD (Mus musculus [3]): -3.6 g | BWD (Mus musculus [4]): -0.7 g | BWD (Mus musculus [5]): -2.7 g | BWD (Mus musculus [6]): -0.2 g | KE (Mus musculus [7]): 0.98 | KE (Mus musculus [8]): -2.23 | KE (Mus musculus [9]): -0.29 | KE (Mus musculus [10]): -0.34 | Survivors / animals tested (Mus musculus [11]): 6 | Survivors / animals tested (Mus musculus [12]): 6 | Survivors / animals tested (Mus musculus [13]): 6 | KE (Mus musculus [14]): -1.94 | T/C (Mus musculus [15]): 151% | T/C (Mus musculus [16]): 103% | KE (Mus musculus [17]): -1.51 | T/C (Mus musculus [18]): -73% | T/C (Mus musculus [19]): 365% | T/C (Mus musculus [20]): 184% | Survivors / animals tested (Mus musculus [21]): 3 | Survivors / animals tested (Mus musculus [22]): 6 | Survivors / animals tested (Mus musculus [23]): 6 | Survivors / animals tested (Mus musculus [24]): 10 | Survivors / animals tested (Mus musculus [25]): 10 | Survivors / animals tested (Mus musculus [26]): 10 | T/C (Mus musculus [27]): 119%
